Measured values collected from several papers.
Target: 3-phosphoinositide-dependent protein kinase 1 (PDPK1, Homo sapiens, UniProt O15530)
Action: inhibitor

SMILES	observed	technique	tested at	inhibition [%]
COc1cc2ncnc(Nc3ccc(Oc4ccccc4)cc3C)c2cc1OC	enzyme activity		1 µM	-2
CN(c1ncccc1CNc1nc(Nc2ccc3c(c2)CC(=O)N3)ncc1C(F)(F)F)S(C)(=O)=O	enzyme activity		1 µM	36
CN(C)C1CCN(CC#Cc2nn(C3CCCC3)c3nc(NCc4ccccc4)ncc23)C1 (stereo not drawn)	enzyme activity	FRET	0.1 µM	0
CSc1nc(C)c(-c2ccnc(Nc3ccc(N4CCOCC4)cc3)c2)[nH]1	enzyme activity		10 µM	41.3
COc1cccc2c(NCc3ccccc3)nc(-n3c(N)nc4ccccc43)nc12	target engagement in cells	chemoproteomics	20 mM	-5.3
O=C(CSc1nc2nccnc2c(=O)n1CCc1ccccc1)Nc1nccs1	enzyme activity		10 µM	11
CN1CC(Oc2cnc(C#N)cc2-c2ccn3nc(NC(=O)C4CC4)cc3c2)C1	enzyme activity		1 µM	12
CCCCNc1ncc2c(-c3ccc(F)cc3)nn(C[C@H]3CC[C@H](N)CC3)c2n1	target engagement in cells	chemoproteomics	20 mM	7.1
Cc1ccc(Nc2nccc(N(C)c3ccc4c(C)n(C)nc4c3)n2)cc1S(N)(=O)=O	enzyme activity		10 µM	34
C=CC(=O)Nc1cc(Nc2nccc(Nc3cc(Cl)c(F)cc3C(C)(C)O)n2)c(OC)cc1N1CC[C@@H](N(C)C)C1	enzyme activity		1 µM	-2
Nc1ncc2cc(-c3c(Cl)cccc3-c3cccnc3)c(N3C[C@@H]4[C@@H](N)[C@@H]4C3)nc2n1	enzyme activity	FRET	25 µM	0
CNC(=O)c1cc(Oc2ccc(NC(=O)Nc3ccc(Cl)c(C(F)(F)F)c3)cc2)ccn1	enzyme activity		10 µM	8
